# This is one part of a sample in which hits are shown more often than they occur.
# T cruzi growth-1: blocks T. cruzi growth in NIH3T3 culture; inhibition, % at 8.34 µM; T. cruzi beta-gal in NIH3T3, GalScreen luminescence, 90 h; 5.9% of 77,000 active;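 active = mean inhibition above about 93%, with at least 55% of replicates each passing it, limit read from the data, passing the limit was not always enough; inconclusive = only one of those two conditions holds; inactive = neither condition holds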
# GASC1 inh: inhibitors of human demethylase GASC-1 KDM4C; AID 720574; inhibition, % at 12.5 µM; GST-KDM4C 2-372, H3K9me3 peptide, LANCE TR-FRET; Q9H3R0; 0.15% of 96,000 active;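 active = mean replicate inhibition above about 25%, with at least 55% of replicates also reaching it, limit read from the data, passing the limit was not always enough; inconclusive = only one of those two conditions met; inactive = neither condition met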
#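 System: N-terminal GST-fused human GASC-1 (KDM4C) fragment, residues 2-372 / Amount: 10 nM GST-KDM4C in enzyme reaction / Also added: H3K9me3 peptide with Fe(II)/2OG / Times: 30 min demethylation and 1 h detection at room temperature / Signal: LANCE TR-FRET / Read-out basis: Fall in 671/618 emission ratio as inhibition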
# IDH1 R132H inh: IDH1 R132H (human) inhibition; O75874; IDH1 R132H reductase, diaphorase/resazurin fluorescence, 60 min; inhibition, % at 10 µM; 0.18% of 70,000 active; AID 624101; in the data active = inhibition above about 34%; inconclusive = no clear call, values can overlap the other calls; inactive = below about 11%;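 also: 0% = DMSO and 100% = no enzyme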
# Target sequence (O75874 whole entry R132H): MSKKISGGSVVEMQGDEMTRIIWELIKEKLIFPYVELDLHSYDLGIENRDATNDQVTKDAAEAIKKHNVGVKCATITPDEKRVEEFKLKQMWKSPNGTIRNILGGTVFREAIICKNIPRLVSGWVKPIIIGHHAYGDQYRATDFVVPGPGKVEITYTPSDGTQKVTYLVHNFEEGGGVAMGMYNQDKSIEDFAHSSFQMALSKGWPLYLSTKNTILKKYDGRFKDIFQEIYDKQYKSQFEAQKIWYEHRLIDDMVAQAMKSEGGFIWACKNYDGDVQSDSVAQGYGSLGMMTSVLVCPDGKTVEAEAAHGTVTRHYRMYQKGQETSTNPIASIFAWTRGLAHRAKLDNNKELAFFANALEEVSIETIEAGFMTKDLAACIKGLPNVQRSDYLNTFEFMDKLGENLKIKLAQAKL
# T cruzi growth-2: Trypanosoma cruzi proliferation inhibition; 72% of 5,600 active; shares compounds with T cruzi growth-1; T. cruzi beta-gal in NIH3T3, GalScreen luminescence, 90 h; inhibition, % at 8.35 µM;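 active = mean replicate inhibition above about 95% and at least 55% of replicates individually reaching it, limit read from the data; inconclusive = only one of the two criteria is met; inactive = neither criterion is met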
# T cruzi growth-3: blocks T. cruzi growth in NIH3T3 host cells | 21% of 5,600 active | T. cruzi beta-gal in NIH3T3, GalScreen luminescence, 90 h | inhibition, % at 2.09 µM | shares compounds with T cruzi growth-1;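 active = mean inhibition above about 95%, with at least 55% of replicates also reaching it, limit read from the data; inconclusive = meets just one of the two conditions; inactive = meets neither condition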;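 also: plate controls were neutral control median for no effect and positive control median for full effect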
# 3T3 cytotox: cytotoxicity in mouse NIH/3T3 fibroblasts; NIH/3T3 viability, CellTiter-Glo ATP luminescence, 90 h; shares compounds with T cruzi growth-1; 14% of 5,600 active; AID 651742; cytotoxicity (signal decrease), % at 8.35 µM;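 active = mean signal decrease across replicates above about 35% based on untreated-well scatter, with enough replicates individually passing, limit read from the data; inconclusive = no rule stated though some were filed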;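 also: 0% = median of neutral control wells and 100% = median of positive control wells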
# NIH3T3 tox 2: NIH/3T3 (mouse) viability loss | inhibition, % at 24.9 µM | NIH/3T3 viability, CellTiter-Glo ATP luminescence, 90 h | 56% of 5,600 active | shares compounds with T cruzi growth-1;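 active = mean loss of cell viability signal at or above a set limit, and enough replicates individually reaching it; inconclusive = meets only the mean limit or only the replicate share; inactive = meets neither condition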;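 also: 0% = median of neutral control wells and 100% = median of positive control wells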
# An asterisk follows results filed as active; ? = inconclusive; · = not tested or not shown.
SMILES,T cruzi growth-1,GASC1 inh,IDH1 R132H inh,T cruzi growth-2,T cruzi growth-3,3T3 cytotox,NIH3T3 tox 2
COc1cccc(-c2ccc3c(c2)[C@@H]2[C@@H](CCN2C(=O)Cc2ccccc2)[C@@H](CO)N3)c1,17,-2,·,·,·,·,·
Cc1ccc(S(=O)(=O)N(C)C[C@H]2OCCCC[C@@H](C)Oc3ccc(NS(=O)(=O)c4ccccc4)cc3C(=O)N([C@@H](C)CO)C[C@@H]2C)cc1,?,-1,·,105*,61,6,32*
COc1ccc(NS(=O)(=O)c2ccccc2)cc1CN1C(=O)c2ccccc2C1=O,·,·,0,·,·,·,·
C[C@H]1CN([C@@H](C)CO)S(=O)(=O)c2ccc(C3=CCCC3)cc2O[C@@H]1CN(C)C(=O)Cc1ccncc1,93,1,·,·,·,·,·
COc1ccccc1C#Cc1ccc2c(c1)[C@@H]1[C@@H](CCN1C(=O)c1ccccc1)[C@H](CO)N2,·,-2,·,·,·,·,·
O=S(=O)(c1ccc(Cl)cc1)N1CCN(CC(O)COc2ccc3ccccc3c2)CC1 (stereo not given),·,·,1,·,·,·,·
COc1ccccc1-c1ccc2c(c1)[C@@H]1[C@@H](CCN1C(=O)C1CC1)[C@H](CO)N2,?,1,·,107*,?,-16,-28
C[C@H](CO)N1C[C@H](C)[C@@H](CN(C)Cc2ccc(Cl)c(Cl)c2)Oc2c(NC(=O)Nc3ccc(C(F)(F)F)cc3)cccc2C1=O,?,-1,1,31,-22,7,5
C[C@@H]1CN([C@@H](C)CO)C(=O)c2cc(N(C)C)ccc2O[C@@H](C)CCCCO[C@H]1CN(C)Cc1ccc(C(F)(F)F)cc1,119*,-6,·,110*,108*,4,87*
Cc1cccc(C)c1NC(=O)COc1cc(O)c2c(=O)cc(-c3ccccc3)oc2c1,·,·,0,·,·,·,·
CCOC(=O)c1c(NC(=S)NC(=O)c2ccc3c(c2)OCCO3)sc(C(=O)OC)c1C,·,·,0,·,·,·,·
C[C@H](CO)N1C[C@H](C)[C@H](CN(C)Cc2ccccc2)Oc2ncc(C3=CCCC3)cc2C1=O,43,-3,0,·,·,·,·
N#C[C@@H]1[C@@H](c2ccc(C#Cc3ccccc3F)cc2)[C@@H](CO)N1C(=O)C1CC1,78,1,·,·,·,·,·
O=C(C1CC1)N1CCCCN2[C@H](CO)[C@@H](c3ccc(C#CC4CC4)cc3)[C@@H]2C1,105*,·,·,98*,70,20,37*
CCn1c(SCc2nc3ccccc3[nH]2)nnc1-c1cccc(Cl)c1,·,·,-1,·,·,·,·
COc1ccc(NC(=O)Nc2ccc3c(c2)C(=O)N([C@@H](C)CO)C[C@@H](C)[C@@H](CN(C)CC2CCCCC2)OCCCC[C@H](C)O3)cc1,80,0,-1,·,·,·,·
CC(C)CC#Cc1ccc2c(c1)O[C@@H](CN(C)C(=O)Nc1ccccc1)[C@@H](C)CN([C@H](C)CO)S2(=O)=O,129*,-3,0,102*,72,24,95*
C[C@@H]1CCCCO[C@H](CN(C)S(=O)(=O)c2ccc(F)cc2)[C@H](C)CN([C@H](C)CO)C(=O)c2cc(NS(=O)(=O)c3ccc(Cl)cc3)ccc2O1,100*,2,1,103*,110*,-7,-13
COc1cccc(S(=O)(=O)N2C[C@H](O)COC[C@H]3O[C@@H](CC(=O)N4CCOCC4)CC[C@@H]32)c1,?,0,·,13,14,11,1
C[C@H](CO)N1C[C@H](C)[C@H](CN(C)C(=O)c2ccc3c(c2)OCO3)Oc2cc(/C=C/c3ccccc3)ccc2S1(=O)=O,106*,-1,3,104*,92,19,27*
CC(=O)C(Sc1cc(C)nc(N)n1)C(=O)Nc1ccccc1 (stereo not given),·,·,2,·,·,·,·
O=C(Nc1ccc(F)cc1)N1CCCCN2[C@H](C1)[C@@H](c1ccc(-c3ccccc3F)cc1)[C@@H]2CO,85,·,·,·,·,·,·
COCC#Cc1ccc([C@H]2[C@H](CO)N3CCCCN(Cc4cccnc4)C[C@@H]23)cc1,102*,0,·,101*,86,13,5
CCC(=O)Nc1ccc2c(c1)C(=O)N(C)[C@H]1CC[C@H](CC(=O)Nc3ccc(C(C)C)cc3)O[C@@H]1CO2,40,0,·,·,·,·,·
C[C@H](CO)N1C[C@H](C)[C@H](CN(C)Cc2ccc(Cl)c(Cl)c2)Oc2c(NC(=O)c3nc4ccccc4s3)cccc2C1=O,70,1,2,·,·,·,·
SMILES,T cruzi growth-1,GASC1 inh,IDH1 R132H inh,T cruzi growth-2,T cruzi growth-3,3T3 cytotox,NIH3T3 tox 2
CCC(=O)N1CC[C@@H]2[C@H]1c1cc(-c3cccc(OC)c3)ccc1N(C)[C@H]2CO,90,1,·,·,·,·,·
CN1C(=O)c2cc(NC(=O)c3cccc(F)c3)ccc2OC[C@H]2O[C@@H](CC(=O)NCC3CCCCC3)CC[C@H]21,88,-2,·,·,·,·,·
Cc1ccc(-c2nnc(SCC(=O)Nc3ccc(Br)c(C)c3)n2C)cc1,·,·,0,·,·,·,·
COc1cc(OC)c(NC(=O)CCCN2C(=O)c3ccccc3C2=O)cc1Cl,·,·,0,·,·,·,·
CC(C)(C)c1ccc(OCC(=O)NCc2cccnc2)c(Br)c1,·,·,0,·,·,·,·
C[C@@H]1CN([C@H](C)CO)S(=O)(=O)c2ccc(C#CCN(C)C)cc2O[C@@H]1CN(C)Cc1ccccn1,75,5,0,·,·,·,·
O=C(CN1CCN(S(=O)(=O)c2ccc3ccccc3c2)CC1)Nc1ccc(Br)cc1,·,·,0,·,·,·,·
CN1c2ccc(-c3cccc(C#N)c3)cc2[C@@H]2[C@@H](CCN2S(=O)(=O)c2cccc(F)c2)[C@@H]1CO,25,-18,·,·,·,·,·
CCn1c(SCC(=O)Nc2ccc(I)cc2)nnc1-c1ccccc1F,·,·,0,·,·,·,·
C[C@@H]1CN([C@@H](C)CO)S(=O)(=O)c2ccc(-c3ccncc3)cc2O[C@@H]1CN(C)Cc1ccccn1,86,0,2,·,·,·,·
Nc1cc(N)nc(SCC(=O)Nc2cccc(Cl)c2Cl)n1,·,·,0,·,·,·,·
CCCN(C)C[C@@H]1Oc2cc(C#Cc3cccc(F)c3)ccc2S(=O)(=O)N([C@@H](C)CO)C[C@@H]1C,111*,1,1,113*,61,7,102*
O=C(CSc1nc2ccccc2[nH]1)Nc1ccc(Br)cc1Cl,·,·,0,·,·,·,·
OC[C@H]1[C@H](c2ccc(-c3ccccc3F)cc2)[C@H]2CN(Cc3cccnc3)CCCCN21,72,0,·,·,·,·,·
C[C@H]1CN([C@@H](C)CO)S(=O)(=O)c2ccc(-c3ccccc3F)cc2O[C@H]1CN(C)Cc1cccnc1,95*,-3,?,99*,84,67*,49*
Cc1ccc(S(=O)(=O)N2C[C@H](O)COC[C@H]3O[C@H](CC(=O)NCc4ccc(Cl)c(Cl)c4)CC[C@@H]32)cc1,90,0,·,·,·,·,·

# Screening data (PubChem)
